Reference: ChEMBL document CHEMBL2021813, “Semisynthetic neoclerodanes as kappa opioid receptor probes” (Bioorg Med Chem, 2012)

Key:
[1] = target: T1, Delta-type opioid receptor (Homo sapiens, UniProt P41143); assay: Displacement of [3H]DADLE from human recombinant delta opioid receptor expressed in CHO cells at 10 uM after 2 hrs by liquid scintillation counting; type: cell-based
Outline: (§1)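 Radioligand (~2 nM) competition on human opioid receptor CHO membranes in Tris-HCl pH 7.4, 2 hr at 25 °C, with GF/B filtration and scintillation counting. Results are percent of control produced by a single test drug concentration, 1 μM or 10 μM as the line states. Nonspecific binding was set by 20 μM levallorphan (DADLE, DAMGO) or 1 μM (−)-U69,593 (U69,593).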

[2] = target: T1, Delta-type opioid receptor; assay: Displacement of [3H]DADLE from human recombinant delta opioid receptor expressed in CHO cells after 2 hrs by liquid scintillation counting; type: cell-based
Outline: (§2)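 Membranes from CHO cells stably transfected with human DOP, MOP or KOP receptor, in 50 mM Tris-HCl pH 7.4 with a protease inhibitor cocktail. The ~2 nM [3H]radioligand was displaced by 10 drug concentrations, in triplicate, for 2 hr at 25 °C, then filtered over GF/B. Nonspecific binding was set by 20 μM levallorphan (DADLE, DAMGO) or 1 μM (−)-U69,593 (U69,593). Ki (±SD) came from full curves, n=3.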

Mu-type opioid receptor [3] = target: T2, Mu-type opioid receptor (Homo sapiens, UniProt P35372); assay: Displacement of [3H]DAMGO from human recombinant mu opioid receptor expressed in CHO cells after 2 hrs by liquid scintillation counting; type: cell-based; outline: as §2
Mu-type opioid receptor [4] = target: T2, Mu-type opioid receptor; assay: Displacement of [3H]DAMGO from human recombinant mu opioid receptor expressed in CHO cells at 10 uM after 2 hrs by liquid scintillation counting; type: cell-based; outline: as §1
[5] = target: T3, Kappa-type opioid receptor (Homo sapiens, UniProt P41145); assay: Displacement of [3H]U69593 from human recombinant kappa opioid receptor expressed in CHO cells after 2 hrs by liquid scintillation counting; type: cell-based; outline: as §2
Rhesus monkey = assay: In vivo binding affinity to kappa opioid receptor in iv dosed rhesus monkey assessed as rightward shift in serum prolactin level administered every 20 mins measured every 15 mins by immunoradiometric analysis; type: functional; conditions: Macaca mulatta
Outline: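 Chair-trained male rhesus monkeys received i.v. cumulative doses rising in 0.5 log steps every 20 min. Blood was sampled 15 min after each dose, after two baseline samples at −10 and −5 min. Serum prolactin was expressed as change from each subject's pre-injection baseline, as mean ±SEM. ED50 came from linear regression of mean dose-effect points spanning the ED50.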

[6] = target: T3, Kappa-type opioid receptor; assay: Agonist activity at human recombinant kappa opioid receptor expressed in CHO cells assessed as [35S]GTP-gamma-S binding after 3 hrs by liquid scintillation counting; type: functional, cell-based
Outline: (§3)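 hKOP-CHO membranes (50 μg protein) were incubated with 50 pM [35S]GTP-γ-S and 40 μM GDP. Final buffer was 50 mM Tris-HCl pH 7.4, 100 mM NaCl, 10 mM MgCl2, 1 mM EDTA, 1 mM DTT and 0.1% BSA. Incubation ran 3 hr at 25 °C. Nonspecific binding was set with 40 μM GTP-γ-S. Bound label was separated by vacuum filtration through GF/B and counted.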

[7] = target: T3, Kappa-type opioid receptor; assay: Agonist activity at human recombinant kappa opioid receptor expressed in CHO cells assessed as [35S]GTP-gamma-S binding after 3 hrs by liquid scintillation counting relative to (-)U50488; type: functional, cell-based; outline: as §3
Mu-type opioid receptor [8] = target: T2, Mu-type opioid receptor; assay: Displacement of [3H]DAMGO from human recombinant mu opioid receptor expressed in CHO cells at 1 uM after 2 hrs by liquid scintillation counting; type: cell-based; outline: as §1
[9] = target: T1, Delta-type opioid receptor; assay: Displacement of [3H]DADLE from human recombinant delta opioid receptor expressed in CHO cells at 1 uM after 2 hrs by liquid scintillation counting; type: cell-based; outline: as §1
[10] = target: T3, Kappa-type opioid receptor; assay: Agonist activity at human recombinant kappa opioid receptor expressed in CHO cells assessed as calcium mobilization after 1 hrs by fluorescence analysis; type: functional, cell-based
Outline: (§4)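 CHO cells stably expressing KOP receptor with Gαq16 were plated at 30,000 cells/well and grown overnight at 37 °C. They were loaded with Calcium 5 dye in HBSS with 20 mM HEPES, 0.25% BSA, 1% DMSO and probenecid for 1 h at 37 °C. Compounds were added at 10X after a ~17 sec baseline, and fluorescence (ex 485/em 525 nm) was read every 1.52 sec for 60 sec. EC50 and Emax are given ±SD.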

[11] = target: T3, Kappa-type opioid receptor; assay: Agonist activity at human recombinant kappa opioid receptor expressed in CHO cells assessed as calcium mobilization after 1 hrs by fluorescence analysis relative to U69593; type: functional, cell-based; outline: as §4
[12] = target: T3, Kappa-type opioid receptor; assay: Displacement of [3H]U69593 from human recombinant kappa opioid receptor expressed in CHO cells at 10 uM after 2 hrs by liquid scintillation counting; type: cell-based; outline: as §1

T3 sequence (P41145 whole entry): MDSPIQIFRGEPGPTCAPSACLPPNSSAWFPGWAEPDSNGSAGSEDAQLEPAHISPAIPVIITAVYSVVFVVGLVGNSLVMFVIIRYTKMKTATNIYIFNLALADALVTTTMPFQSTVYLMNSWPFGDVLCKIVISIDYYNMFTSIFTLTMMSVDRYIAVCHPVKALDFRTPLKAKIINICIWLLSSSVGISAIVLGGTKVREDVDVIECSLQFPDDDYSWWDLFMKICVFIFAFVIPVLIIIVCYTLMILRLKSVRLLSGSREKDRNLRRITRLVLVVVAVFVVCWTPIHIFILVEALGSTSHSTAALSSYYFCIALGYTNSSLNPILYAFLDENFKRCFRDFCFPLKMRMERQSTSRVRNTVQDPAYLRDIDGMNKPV
T2 sequence (P35372 whole entry): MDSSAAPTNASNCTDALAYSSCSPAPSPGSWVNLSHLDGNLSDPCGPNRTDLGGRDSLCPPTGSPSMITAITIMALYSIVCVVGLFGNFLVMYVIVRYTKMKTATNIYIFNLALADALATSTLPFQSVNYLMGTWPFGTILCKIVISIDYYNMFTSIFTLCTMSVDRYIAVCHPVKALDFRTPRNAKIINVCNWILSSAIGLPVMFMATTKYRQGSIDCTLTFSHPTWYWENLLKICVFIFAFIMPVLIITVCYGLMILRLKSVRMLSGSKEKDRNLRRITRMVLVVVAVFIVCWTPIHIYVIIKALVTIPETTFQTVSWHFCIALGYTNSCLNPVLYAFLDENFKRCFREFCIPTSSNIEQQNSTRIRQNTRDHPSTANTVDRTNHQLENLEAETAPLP
T1 sequence (P41143 whole entry): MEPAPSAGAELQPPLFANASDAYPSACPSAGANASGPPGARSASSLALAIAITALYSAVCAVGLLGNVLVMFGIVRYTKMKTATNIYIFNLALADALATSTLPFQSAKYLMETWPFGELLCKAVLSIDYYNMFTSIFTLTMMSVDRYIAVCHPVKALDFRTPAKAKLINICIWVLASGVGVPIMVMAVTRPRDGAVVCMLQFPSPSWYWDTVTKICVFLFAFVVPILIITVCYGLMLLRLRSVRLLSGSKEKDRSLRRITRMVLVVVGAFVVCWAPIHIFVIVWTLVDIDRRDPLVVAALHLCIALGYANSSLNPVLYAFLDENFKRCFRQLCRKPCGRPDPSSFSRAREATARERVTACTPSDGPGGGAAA

COC(=O)[C@@H]1C[C@H](OC(C)=O)C(=O)[C@H]2[C@@]1(C)CC[C@H]1C(=O)O[C@H](C(=O)c3cc4ccccc4s3)C[C@]21C
Activity [1]: 95%
Ki [2]: > 10 µM
Ki (Mu-type opioid receptor [3]): > 10 µM
Activity (Mu-type opioid receptor [4]): 58%
Ki [5]: 9210 nM

COC(=O)[C@@H]1C[C@H](OC(C)=O)C(=O)[C@H]2[C@@]1(C)CC[C@H]1C(=O)O[C@H](c3ccoc3)C[C@]21C [SALVINORIN A]
ED50 (Rhesus monkey): 0.0037 mg/kg

COC(=O)[C@@H]1C[C@H](OC(C)=O)C(=O)[C@H]2[C@@]1(C)CC[C@H]1C(=O)O[C@@H](c3ccoc3)C[C@]21C [12-EPI-SALVINORIN A]
Activity [1]: 74%
Activity (Mu-type opioid receptor [4]): 72%
ED50 (Rhesus monkey): 0.038 mg/kg

COC(=O)[C@@H]1C[C@H](OC(C)=O)C(=O)[C@H]2[C@@]1(C)CC[C@H]1C(=O)O[C@H](C(=O)c3ccsc3)C[C@]21C
EC50 [6]: 620 nM
Activity [1]: 88%
Ki [2]: > 10 µM
Ki (Mu-type opioid receptor [3]): 2.53 µM
Ki [5]: 31 nM
Emax [7]: 88%

COC(=O)[C@@H]1C[C@H](OC(C)=O)C(=O)[C@H]2[C@@]1(C)CC[C@H]1C(=O)O[C@H](C(=O)c3csc4ccccc34)C[C@]21C
Ki [2]: > 1 µM
Ki (Mu-type opioid receptor [3]): > 1 µM
Ki [5]: > 10000 nM
Activity (Mu-type opioid receptor [8]): 60%
Activity [9]: 56%

COC(=O)[C@@H]1C[C@H](OC(C)=O)C(=O)[C@H]2[C@@]1(C)CC[C@H]1C(=O)O[C@H](C(=O)c3cccc(O)c3)C[C@]21C
Activity [1]: 80%
Ki [2]: > 10 µM
Ki (Mu-type opioid receptor [3]): > 1 µM
Ki [5]: 110 nM
Activity (Mu-type opioid receptor [8]): 55%

COC(=O)[C@@H]1C[C@H](OC(C)=O)C(=O)[C@H]2[C@@]1(C)CC[C@H]1C(=O)O[C@H](/C=C/c3ccoc3)C[C@]21C
Activity [1]: 66%
Ki [2]: > 10 µM
Ki (Mu-type opioid receptor [3]): > 10 µM
Activity (Mu-type opioid receptor [4]): 78%
Ki [5]: 1120 nM

COC(=O)[C@@H]1C[C@H](OC(C)=O)C(=O)[C@H]2[C@@]1(C)CC[C@H]1C(=O)O[C@H](C(=O)c3ccc(OC)cc3)C[C@]21C
Ki [2]: > 10 µM
Ki (Mu-type opioid receptor [3]): > 10 µM
Activity (Mu-type opioid receptor [4]): 74%
Ki [5]: > 10000 nM
Activity [9]: 81%

COC(=O)[C@@H]1C[C@H](OC(C)=O)C(=O)[C@H]2[C@@]1(C)CC[C@H]1C(=O)O[C@H](C(=O)c3cccc(C(F)(F)F)c3)C[C@]21C
Ki [2]: > 1 µM
Ki (Mu-type opioid receptor [3]): 3.4 µM
Ki [5]: 2260 nM
Activity [9]: 46%

COC(=O)[C@@H]1C[C@H](OC(C)=O)C(=O)[C@H]2[C@@]1(C)CC[C@H]1C(=O)O[C@H](C(=O)c3cccc(OC(F)(F)F)c3)C[C@]21C
Ki [2]: > 1 µM
Ki (Mu-type opioid receptor [3]): 4.8 µM
Ki [5]: > 10000 nM
Activity [9]: 37%

COC(=O)[C@@H]1C[C@H](OC(C)=O)C(=O)[C@H]2[C@@]1(C)CC[C@H]1C(=O)O[C@H](C(=O)c3ccoc3)C[C@]21C
Activity [1]: 95%
Ki [2]: > 10 µM
Ki (Mu-type opioid receptor [3]): > 10 µM
Activity (Mu-type opioid receptor [4]): 66%
Ki [5]: 150 nM

COC(=O)[C@@H]1C[C@H](OC(C)=O)C(=O)[C@H]2[C@@]1(C)CC[C@H]1C(=O)O[C@H](C(=O)c3cccc(OC)c3)C[C@]21C
Ki [2]: > 10 µM
Ki (Mu-type opioid receptor [3]): 3.09 µM
Ki [5]: 290 nM
Activity [9]: 77%

COC(=O)[C@@H]1C[C@H](OC(C)=O)C(=O)[C@H]2[C@@]1(C)CC[C@H]1C(=O)O[C@H](C(=O)c3ccco3)C[C@]21C
EC50 [6]: 2130 nM
Activity [1]: 91%
Ki [2]: > 10 µM
Ki (Mu-type opioid receptor [3]): 9.8 µM
Ki [5]: 80 nM
Emax [7]: 92%

COC(=O)[C@@H]1C[C@H](OC(C)=O)C(=O)[C@H]2[C@@]1(C)CC[C@H]1C(=O)O[C@H](C(=O)c3ccccc3OC)C[C@]21C
Ki [2]: > 10 µM
Ki (Mu-type opioid receptor [3]): > 10 µM
Activity (Mu-type opioid receptor [4]): 53%
Ki [5]: 1070 nM
Activity [9]: 87%

COC(=O)[C@@H]1C[C@H](OC(C)=O)C(=O)[C@H]2[C@@]1(C)CC[C@H]1C(=O)O[C@H](C(=O)c3ccc(O)cc3)C[C@]21C
Activity [1]: 100%
Ki [2]: > 10 µM
Ki (Mu-type opioid receptor [3]): > 10 µM
Activity (Mu-type opioid receptor [4]): 93%
Ki [5]: 8470 nM

COC(=O)[C@@H]1C[C@H](OC(C)=O)C(=O)[C@H]2[C@@]1(C)CC[C@H]1C(=O)O[C@H](C(=O)c3cccc(C(N)=O)c3)C[C@]21C
EC50 [6]: 730 nM
EC50 [10]: 75.4 nM
Ki [2]: > 10 µM
Ki (Mu-type opioid receptor [3]): > 10 µM
Ki [5]: 40 nM
Activity (Mu-type opioid receptor [8]): 84%
Emax [7]: 92%
Activity [9]: 52%
Emax [11]: 97%

C/C=C\C(=O)[C@@H]1C[C@]2(C)[C@H]3C(=O)[C@@H](OC(C)=O)C[C@@H](C(=O)OC)[C@]3(C)CC[C@H]2C(=O)O1
Ki [2]: > 5 µM
Ki (Mu-type opioid receptor [3]): > 1.7 µM
Ki [5]: 320 nM

COC(=O)[C@@H]1C[C@H](OC(C)=O)C(=O)[C@H]2[C@@]1(C)CC[C@H]1C(=O)O[C@H](c3ccco3)C[C@]21C
EC50 [6]: 140 nM
EC50 [10]: 12.2 nM
Ki [2]: > 10 µM
Ki (Mu-type opioid receptor [3]): > 1 µM
Activity (Mu-type opioid receptor [8]): 81%
Emax [7]: 104%
Activity [9]: 99%
Emax [11]: 97%

COC(=O)[C@@H]1C[C@H](OC(C)=O)C(=O)[C@H]2[C@@]1(C)CC[C@H]1C(=O)O[C@H](C(=O)c3cc4ccccc4o3)C[C@]21C
Activity [12]: 92%
Activity [1]: 91%
Ki [2]: > 10 µM
Ki (Mu-type opioid receptor [3]): > 10 µM
Activity (Mu-type opioid receptor [4]): 100%
Ki [5]: > 10000 nM

COC(=O)[C@@H]1C[C@H](OC(C)=O)C(=O)[C@H]2[C@@]1(C)CC[C@H]1C(=O)O[C@H](C(=O)c3cccs3)C[C@]21C
EC50 [6]: 1630 nM
Activity [1]: 99%
Ki [2]: > 10 µM
Ki (Mu-type opioid receptor [3]): > 10 µM
Activity (Mu-type opioid receptor [4]): 65%
Ki [5]: 36 nM
Emax [7]: 95%

COC(=O)[C@@H]1C[C@H](OC(C)=O)C(=O)[C@H]2[C@@]1(C)CC[C@H]1C(=O)O[C@H](C(=O)c3ccccc3O)C[C@]21C
Activity [1]: 94%
Ki [2]: > 10 µM
Ki (Mu-type opioid receptor [3]): 3.6 µM
Ki [5]: 500 nM

COC(=O)[C@@H]1C[C@H](OC(C)=O)C(=O)[C@H]2[C@@]1(C)CC[C@H]1C(=O)O[C@H](C(=O)c3cccc(C#N)c3)C[C@]21C
Ki [2]: > 10 µM
Ki (Mu-type opioid receptor [3]): > 1 µM
Ki [5]: 220 nM
Activity (Mu-type opioid receptor [8]): 61%
Activity [9]: 68%
